Measured values as given in ChEMBL document CHEMBL4842338, “System-oriented optimization of multi-target 2,6-diaminopurine derivatives: Easily accessible broad-spectrum antivirals active against flaviviruses, influenza virus and SARS-CoV-2” (Eur J Med Chem, 2021).
Activity calls are given as the source filed them. The calls are words filed in the database; no cut-off is given here.

Experiments:
Zika virus = test: Antiviral activity against Zika virus H/PF/2013 infected in pre-seeded Huh-7 cells assessed as inhibition of viral replication incubated for 72 hrs by immunodetection based secondary yield reduction assay; format: functional, organism-based; conditions: H/PF/2013, Huh-7, 72 h
[1] = Selectivity index, ratio of CC50 for human Huh-7 cells to IC50 for Zika virus H/PF/2013 infected in pre-seeded Huh-7 cells assessed as inhibition of viral replication incubated for 72 hrs by immunodetection based secondary yield reduction assay; format: toxicity, cell-based; conditions: read-out: Selectivity Index
Huh-7 = test: (§1) Cytotoxicity against human Huh-7 cells assessed as reduction in cell viability by Celltiter-Glo luminescent cell viability assay; format: cell-based; conditions: huh-7
In short: (§2)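 Compound-exposed cells assessed by CellTiter-Glo luminescence versus DMSO control; CC50 from dose-response.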

dengue virus type 2 [2] = test: Antiviral activity against Dengue virus serotype 2 New Guinea C infected in pre-seeded Huh-7 cells assessed as inhibition of viral replication incubated for 72 hrs by immunodetection based secondary yield reduction assay; format: functional, organism-based
[3] = as §1; format: cell-based; conditions: Huh-7 cells; in short: as §2
[4] = Selectivity index, ratio of CC50 for human Huh-7 cells to IC50 for Dengue virus serotype 2 New Guinea C infected in pre-seeded Huh-7 cells assessed as inhibition of viral replication incubated for 72 hrs by immunodetection based secondary yield reduction assay; format: toxicity, cell-based; conditions: read-out: Selectivity Index
West Nile virus [5] = test: Antiviral activity against West Nile virus lineage 1 (Italy/2009) infected in pre-seeded Huh-7 cells assessed as inhibition of viral replication incubated for 48 hrs by immunodetection based direct yield reduction assay; format: functional, organism-based
dengue virus type 2 [6] = test: Antiviral activity against Dengue virus serotype 2 New Guinea C infected in pre-seeded Huh-7 cells assessed as inhibition of viral replication incubated for 72 hrs by immunodetection based direct yield reduction assay; format: functional, organism-based; conditions: Dengue virus, New Guinea C, Huh-7, 72 h; read-out: IC50
[7] = Selectivity index, ratio of CC50 for human Huh-7 cells to IC50 for Dengue virus serotype 2 New Guinea C infected in pre-seeded Huh-7 cells assessed as inhibition of viral replication incubated for 72 hrs by immunodetection based direct yield reduction assay; format: toxicity, cell-based; conditions: read-out: Selectivity Index
In short: (§3)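 Direct yield reduction in Huh7 cells (7000/well), infected with 50 TCID₅₀ of DENV or ZIKV, or 25 TCID₅₀ of WNV. Adsorption 1 h at 37 °C, then virus removed and serial compound dilutions added. Incubated 72 h (DENV, ZIKV) or 48 h (WNV). Viral antigen immunodetected on the monolayer. IC₅₀ by non-linear regression, mean of three experiments. SI = CC₅₀ (Huh7, CellTiter-Glo luminescence)/IC₅₀.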

[8] = Inhibition of DENV NS5-MTase domain using GpppA2'OMe-RNA74 as a substrate incubated for 30 mins by filter binding assay; parameters: species or system dengue virus type 2; conditions: read-out: IC50
In short: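 MTase (1 μM) incubated with increasing inhibitor in 40 mM Tris-HCl pH 7.5, 5 mM DTT, 10 μM AdoMet ([3H]-labelled), 0.5 μM GpppA2′OMe-RNA74 substrate, 30 °C for 30 min; stopped in ice-cold 100 μM AdoHcy; DEAE filter binding, scintillation counting.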

[9] = Inhibition of full length ZIKV NS5-MTase domain using 7MeGpppAC4 as a substrate incubated for 30 mins by filter binding assay; parameters: species or system Zika virus
[10] = Selectivity index, ratio of CC50 for human Huh-7 cells to IC50 for West Nile virus lineage 1 (Italy/2009) infected in pre-seeded Huh-7 cells assessed as inhibition of viral replication incubated for 48 hrs by immunodetection based plaque reduction assay; format: toxicity, cell-based; conditions: read-out: Selectivity Index
[11] = Selectivity index, ratio of CC50 for human Huh-7 cells to IC50 for West Nile virus lineage 1 (Italy/2009) infected in pre-seeded Huh-7 cells assessed as inhibition of viral replication incubated for 48 hrs by immunodetection based direct yield reduction assay; format: toxicity, cell-based; conditions: read-out: Selectivity Index; in short: as §3
West Nile virus [12] = test: Antiviral activity against West Nile virus lineage 1 (Italy/2009) infected in pre-seeded Huh-7 cells assessed as inhibition of viral replication incubated for 48 hrs by immunodetection based plaque reduction assay; format: functional, organism-based; conditions: Huh-7, 48 h
[13] = Inhibition of full length Dengue virus 2 NS5 RNA dependent RNA polymerase incubated for 10 mins by picogreen staining based fluorescent analysis (Rvb= 0.32+/-0.05 uM); parameters: species or system dengue virus type 2
[14] = Inhibition of full length ZIKA virus NS5 RNA dependent RNA polymerase incubated for 10 mins by picogreen staining based fluorescent analysis (Rvb= 1+/-0.2 uM)
[15] = biological target: Abl (Tyrosine-protein kinase ABL1) (Homo sapiens, UniProt P00519); test: Inhibition of human recombinant N terminal His6 tagged Abl (27 to end residue) assessed as residual activity at 5 uM using KKGEAIYAADFA-NH2 as a substrate in the presence of NP-40 incubated for 10 mins by scintillation counting analysis relative to control; conditions: probe KKGEAIYAADFA-NH2, read-out: Activity
Abl (Tyrosine-protein kinase ABL1), sequence (P00519 whole entry): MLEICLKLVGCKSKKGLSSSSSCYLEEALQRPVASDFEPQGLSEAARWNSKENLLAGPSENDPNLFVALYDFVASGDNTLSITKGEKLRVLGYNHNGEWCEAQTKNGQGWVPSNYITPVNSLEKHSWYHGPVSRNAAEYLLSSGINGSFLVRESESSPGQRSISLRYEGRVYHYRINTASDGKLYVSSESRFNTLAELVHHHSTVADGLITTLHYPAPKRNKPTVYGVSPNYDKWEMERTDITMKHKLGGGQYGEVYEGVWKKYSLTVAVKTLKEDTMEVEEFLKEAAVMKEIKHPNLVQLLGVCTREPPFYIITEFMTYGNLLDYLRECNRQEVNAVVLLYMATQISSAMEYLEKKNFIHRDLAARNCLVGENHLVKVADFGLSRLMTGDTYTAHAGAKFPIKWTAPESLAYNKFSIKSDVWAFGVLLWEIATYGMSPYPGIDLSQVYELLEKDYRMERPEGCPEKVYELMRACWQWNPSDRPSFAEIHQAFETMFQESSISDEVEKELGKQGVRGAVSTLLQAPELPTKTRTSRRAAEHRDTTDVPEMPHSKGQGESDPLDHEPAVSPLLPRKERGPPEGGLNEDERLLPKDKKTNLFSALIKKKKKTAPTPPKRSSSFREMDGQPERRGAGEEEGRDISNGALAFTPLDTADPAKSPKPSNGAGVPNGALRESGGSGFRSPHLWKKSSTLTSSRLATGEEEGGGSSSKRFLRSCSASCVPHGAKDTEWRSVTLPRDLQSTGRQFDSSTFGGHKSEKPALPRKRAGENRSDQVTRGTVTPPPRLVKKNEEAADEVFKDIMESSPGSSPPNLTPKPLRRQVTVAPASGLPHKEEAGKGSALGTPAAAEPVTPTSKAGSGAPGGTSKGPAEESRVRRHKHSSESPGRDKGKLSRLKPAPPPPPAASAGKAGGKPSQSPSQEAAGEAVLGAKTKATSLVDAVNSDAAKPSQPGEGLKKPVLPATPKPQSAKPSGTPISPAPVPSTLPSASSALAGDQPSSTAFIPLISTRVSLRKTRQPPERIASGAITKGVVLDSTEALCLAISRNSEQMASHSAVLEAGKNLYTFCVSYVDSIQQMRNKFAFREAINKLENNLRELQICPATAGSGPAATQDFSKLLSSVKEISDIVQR
In short: (§4)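 Compounds at fixed 5 μM; 10–50 ng kinase, substrate and NP-40/BSA per supplementary table, 10 μL at 30 °C for 10 min in low-binding tubes. Reactions spotted on filter, dried, scintillation counted. Mean ± SD of two independent experiments.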

CDK9/cyclin T1 = CDK9/cyclin T1 (Homo sapiens, UniProt P50750); test: Inhibition of human full length CDK9/ His-tagged cT1 assessed as residual activity at 5 uM using CDKtide as a substrate in the presence of BSA incubated for 10 mins by scintillation counting analysis relative to control; format: protein-complex assay; conditions: full length CDK9/His-tagged cyclin T1 complex, probe CDKtide, read-out: Activity; in short: as §4
CDK9/cyclin T1, sequence (O60563 whole entry, canonical isoform): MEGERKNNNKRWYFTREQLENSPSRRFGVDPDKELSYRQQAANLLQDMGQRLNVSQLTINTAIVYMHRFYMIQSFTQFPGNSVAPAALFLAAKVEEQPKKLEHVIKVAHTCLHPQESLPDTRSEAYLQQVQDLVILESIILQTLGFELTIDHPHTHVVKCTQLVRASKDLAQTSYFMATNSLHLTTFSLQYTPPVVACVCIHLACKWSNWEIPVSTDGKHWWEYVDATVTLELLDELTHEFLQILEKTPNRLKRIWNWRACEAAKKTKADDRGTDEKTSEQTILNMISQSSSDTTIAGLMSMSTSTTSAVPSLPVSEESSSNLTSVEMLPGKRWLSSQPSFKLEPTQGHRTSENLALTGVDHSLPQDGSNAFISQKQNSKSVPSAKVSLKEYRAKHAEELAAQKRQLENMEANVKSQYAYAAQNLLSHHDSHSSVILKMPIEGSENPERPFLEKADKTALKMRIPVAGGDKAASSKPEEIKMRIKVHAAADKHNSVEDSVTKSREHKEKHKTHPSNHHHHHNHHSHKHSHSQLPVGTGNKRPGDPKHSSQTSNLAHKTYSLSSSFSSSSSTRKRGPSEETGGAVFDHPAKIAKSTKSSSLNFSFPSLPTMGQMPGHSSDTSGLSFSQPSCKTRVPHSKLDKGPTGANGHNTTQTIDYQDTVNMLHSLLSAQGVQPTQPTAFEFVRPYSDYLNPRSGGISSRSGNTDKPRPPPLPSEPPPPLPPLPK
CDK9/cyclin T1, sequence (P50750 whole entry, canonical isoform): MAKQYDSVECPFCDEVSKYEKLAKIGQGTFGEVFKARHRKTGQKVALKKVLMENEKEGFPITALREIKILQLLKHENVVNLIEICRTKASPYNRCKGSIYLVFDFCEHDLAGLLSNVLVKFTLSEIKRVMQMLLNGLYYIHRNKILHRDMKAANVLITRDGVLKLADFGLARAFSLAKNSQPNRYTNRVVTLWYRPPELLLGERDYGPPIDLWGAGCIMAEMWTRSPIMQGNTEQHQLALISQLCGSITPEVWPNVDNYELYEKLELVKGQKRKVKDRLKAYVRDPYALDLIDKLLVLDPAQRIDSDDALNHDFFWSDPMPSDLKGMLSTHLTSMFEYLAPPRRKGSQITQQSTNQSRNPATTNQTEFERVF

[16] = biological target: PIK3CA (Phosphatidylinositol 4,5-bisphosphate 3-kinase catalytic subunit alpha isoform) (Homo sapiens, UniProt P42336); test: Inhibition of human full length PIK3CA assessed as residual activity at 5 uM using PI:PS (1:3) as a substrate incubated for 10 mins by scintillation counting analysis relative to control; conditions: full length PIK3CA enzyme, probe PI:PS (1:3), read-out: Activity
PIK3CA (Phosphatidylinositol 4,5-bisphosphate 3-kinase catalytic subunit alpha isoform), sequence (P42336 whole entry, canonical isoform): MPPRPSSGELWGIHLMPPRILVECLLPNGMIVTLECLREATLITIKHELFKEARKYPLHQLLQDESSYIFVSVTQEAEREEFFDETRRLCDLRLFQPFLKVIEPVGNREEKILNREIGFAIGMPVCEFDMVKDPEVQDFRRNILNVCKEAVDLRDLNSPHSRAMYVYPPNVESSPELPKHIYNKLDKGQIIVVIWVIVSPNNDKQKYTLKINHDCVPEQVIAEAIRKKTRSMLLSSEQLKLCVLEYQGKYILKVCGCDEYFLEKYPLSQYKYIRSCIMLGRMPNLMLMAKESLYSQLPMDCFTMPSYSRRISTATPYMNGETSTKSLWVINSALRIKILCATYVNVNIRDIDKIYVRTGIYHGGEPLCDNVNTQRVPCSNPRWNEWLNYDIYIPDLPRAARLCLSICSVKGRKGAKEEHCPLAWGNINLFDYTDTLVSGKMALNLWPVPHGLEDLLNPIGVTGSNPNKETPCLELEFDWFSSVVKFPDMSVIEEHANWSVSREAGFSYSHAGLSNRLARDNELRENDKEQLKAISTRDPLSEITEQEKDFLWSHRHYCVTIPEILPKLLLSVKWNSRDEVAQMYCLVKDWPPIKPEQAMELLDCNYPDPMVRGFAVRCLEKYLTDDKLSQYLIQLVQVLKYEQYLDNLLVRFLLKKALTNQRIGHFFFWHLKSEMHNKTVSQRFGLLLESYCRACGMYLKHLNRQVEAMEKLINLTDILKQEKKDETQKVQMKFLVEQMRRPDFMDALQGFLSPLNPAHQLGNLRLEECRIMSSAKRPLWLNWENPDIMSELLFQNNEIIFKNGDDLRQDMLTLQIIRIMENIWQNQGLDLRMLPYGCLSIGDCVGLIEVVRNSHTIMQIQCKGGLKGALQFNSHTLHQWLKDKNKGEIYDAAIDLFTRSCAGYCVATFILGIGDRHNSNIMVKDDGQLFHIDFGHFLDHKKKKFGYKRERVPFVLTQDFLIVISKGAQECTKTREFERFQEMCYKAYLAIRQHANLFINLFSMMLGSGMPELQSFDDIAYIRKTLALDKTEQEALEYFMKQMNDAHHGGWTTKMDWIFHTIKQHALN
In short: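 Radiometric kinase reaction with 10–50 ng enzyme and compound fixed at 5 μM, 10 μL at 30 °C for 10 min. Reactions spotted on filter and counted by scintillation. Residual activity is the mean ± SD of two independent experiments.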

[17] = biological target: Src (Proto-oncogene tyrosine-protein kinase Src) (Homo sapiens, UniProt P12931); test: Inhibition of human recombinant N terminal His6 tagged full length Src assessed as residual activity at 5 uM using KVEKIGEGTYGVVYK as a substrate in the presence of NP-40 incubated for 10 mins by scintillation counting analysis relative to control; conditions: probe KVEKIGEGTYGVVYK, read-out: Activity; in short: as §4
Src (Proto-oncogene tyrosine-protein kinase Src), sequence (P12931 2-536 limits assumed): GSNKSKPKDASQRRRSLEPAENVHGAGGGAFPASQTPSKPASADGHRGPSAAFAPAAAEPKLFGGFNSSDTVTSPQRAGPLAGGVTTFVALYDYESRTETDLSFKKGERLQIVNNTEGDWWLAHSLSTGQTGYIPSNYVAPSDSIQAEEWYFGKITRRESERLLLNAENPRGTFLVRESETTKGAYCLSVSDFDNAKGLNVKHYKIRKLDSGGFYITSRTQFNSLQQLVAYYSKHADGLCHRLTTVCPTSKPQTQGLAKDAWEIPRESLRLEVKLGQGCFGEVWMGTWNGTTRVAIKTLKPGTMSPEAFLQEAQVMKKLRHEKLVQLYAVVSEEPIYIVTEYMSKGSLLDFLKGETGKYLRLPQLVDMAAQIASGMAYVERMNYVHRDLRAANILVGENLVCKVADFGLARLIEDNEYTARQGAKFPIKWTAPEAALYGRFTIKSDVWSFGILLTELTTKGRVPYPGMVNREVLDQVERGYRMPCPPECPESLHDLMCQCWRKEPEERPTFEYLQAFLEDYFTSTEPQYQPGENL

[18] = Antioxidant activity assessed as inhibition of ABTS radical scavenging activity at 10 uM to 1 mM measured after 10 mins; format: functional
In short: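 ABTS radical solution diluted in ethanol (1:100) to A734 0.70; 3.0 mL mixed with 30 μL sample in DMSO at 10 μM–1 mM; A734 read after exactly 10 min; ascorbic acid reference; % scavenging = (A0−As)/A0×100.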

[19] = Inhibition of Dengue virus 2 […] RNA dependent RNA polymerase incubated for 10 mins by picogreen staining based fluorescent analysis (Rvb= 0.27+/-0.03 uM); parameters: species or system dengue virus type 2
[20] = biological target: Fyn (Tyrosine-protein kinase Fyn) (Homo sapiens, UniProt P06241); test: Inhibition of human recombinant N terminal His6 tagged full length Fyn assessed as residual activity at 5 uM using […] as a substrate in the presence of NP-40 incubated for 10 mins by scintillation counting analysis relative to control; conditions: probe […], read-out: Activity; in short: as §4
Fyn (Tyrosine-protein kinase Fyn), sequence (P06241 whole entry): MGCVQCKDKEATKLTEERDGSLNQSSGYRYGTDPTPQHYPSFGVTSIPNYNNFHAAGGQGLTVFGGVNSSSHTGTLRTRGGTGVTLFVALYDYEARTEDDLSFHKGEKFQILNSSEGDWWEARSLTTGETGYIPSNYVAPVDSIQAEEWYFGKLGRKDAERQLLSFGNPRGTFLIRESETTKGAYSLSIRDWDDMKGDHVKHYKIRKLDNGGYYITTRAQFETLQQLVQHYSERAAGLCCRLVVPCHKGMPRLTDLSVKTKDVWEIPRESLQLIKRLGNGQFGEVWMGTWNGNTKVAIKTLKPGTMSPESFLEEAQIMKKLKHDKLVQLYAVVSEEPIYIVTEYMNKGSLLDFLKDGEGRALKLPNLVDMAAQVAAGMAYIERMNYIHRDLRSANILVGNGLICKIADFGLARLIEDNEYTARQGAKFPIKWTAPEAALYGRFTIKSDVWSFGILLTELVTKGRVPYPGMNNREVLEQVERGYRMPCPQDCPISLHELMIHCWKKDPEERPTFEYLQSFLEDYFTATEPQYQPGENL

[21] = Dengue virus, New Guinea C, Huh-7, 72 h, read-out: IC50
[22] = West Nile virus, lineage 1 (Italy/2009), Huh-7, 48 h, read-out: IC50

| Compound | IC50 (Zika virus) | selectivity ratio at 72 h [1] | CC50 (Huh-7) | IC50 (dengue virus type 2 [2]; [21]) | selectivity ratio at 72 h [4] | other results |
| --- | --- | --- | --- | --- | --- | --- |
| COC(=O)c1cccc(Nc2nc(NCCOc3ccccc3)nc3[nH]cnc23)c1 | 8.2 µM | 12 | 100 µM |  |  | IC50 (dengue virus type 2 [2]; huh-7): Not Active |
| Fc1cc(F)cc(/N=N/c2nc(NCCOc3ccccc3)nc3[nH]cnc23)c1 |  |  | 12 µM |  |  |  |
| FC(F)(F)c1cc(NNc2nc(NCCOc3ccccc3)nc3[nH]cnc23)cc(C(F)(F)F)c1 |  |  | 5 µM |  |  |  |
| Oc1ccc(Nc2nc(NCCOc3ccccc3)nc3[nH]cnc23)cc1O | 25 µM | 8 |  |  |  | CC50 [3]: 200 µM; IC50 (dengue virus type 2 [2]; huh-7): Not Active |
| CNc1nc(Nc2cccc(F)c2)c2nc[nH]c2n1 | 14.7 µM | 6 | 84 µM | 9.3 µM | 9 |  |
| FC(F)(F)c1cccc(NNc2nc(NCCOc3ccccc3)nc3[nH]cnc23)c1 |  |  | 7.5 µM |  |  |  |
| CNc1nc(Nc2cccc(C(F)(F)F)c2)c2nc[nH]c2n1 |  |  |  | 3.5 µM | 57 | IC50 (West Nile virus [5]; huh-7): Not Active; CC50 [3]: 200 µM; IC50 (dengue virus type 2 [6]): 4.9 µM; selectivity ratio at 72 h [7]: 41 |
| FC(F)(F)c1cccc(Nc2nc(NCCOc3ccccc3)c3nc[nH]c3n2)c1 |  |  | 6 µM |  |  |  |
| OCCNc1nc(Nc2cccc(F)c2)c2nc[nH]c2n1 | 8.9 µM | 15 | 136 µM | 29.8 µM | 5 |  |
| Nc1ncnc2c1ncn2[C@@H]1O[C@H](C[C@@H](N)CC[C@H](N)C(=O)O)[C@@H](O)[C@H]1O [SINEFUNGIN] |  |  |  |  |  | IC50 [8]: 0.63 µM; IC50 ([9]; read-out: IC50): 1.18 µM |
| O=C(O)c1cccc(Nc2nc(NCCOc3ccccc3)nc3[nH]cnc23)c1 | 29 µM | 7 |  | 28.2 µM | 7 | CC50 [3]: 200 µM |
| FC(F)(F)c1ccc(/N=N/c2nc(NCCOc3ccccc3)nc3[nH]cnc23)cc1 |  |  | 8 µM |  |  |  |
| Fc1cc(F)cc(NNc2nc(NCCOc3ccccc3)nc3[nH]cnc23)c1 |  |  | 8.5 µM |  |  |  |
| CNc1nc(Nc2cccc(C(=O)OC)c2)c2nc[nH]c2n1 | 8 µM | 25 |  | 18 µM | 11 | CC50 [3]: 200 µM |
| Fc1cccc(Nc2nc(NCCOc3ccccc3)c3nc[nH]c3n2)c1 |  |  | 8 µM |  |  |  |
| OCCNc1nc(Nc2cccc(C(F)(F)F)c2)c2nc[nH]c2n1 | 10.6 µM | 5 | 50 µM | 4.5 µM | 11 | selectivity ratio at 48 h [10]: 33; IC50 (West Nile virus [5]; [22]): 1.9 µM; selectivity ratio at 48 h [11]: 26; IC50 (West Nile virus [12]): 1.5 µM |
| CNc1nc(Nc2cccc(C(=O)O)c2)c2nc[nH]c2n1 | 33.5 µM | 6 |  |  |  | CC50 [3]: 200 µM; IC50 (dengue virus type 2 [2]; huh-7): Not Active |
| FC(F)(F)c1cc(/N=N/c2nc(NCCOc3ccccc3)nc3[nH]cnc23)cc(C(F)(F)F)c1 |  |  | 7.5 µM |  |  |  |
| Fc1cccc(/N=N/c2nc(NCCOc3ccccc3)nc3[nH]cnc23)c1 | 2.8 µM | 7 | 18.5 µM | 4 µM | 5 | selectivity ratio at 48 h [10]: 30; IC50 (West Nile virus [5]; [22]): 0.6 µM; IC50 [13]: > 100 µM; IC50 [14]: > 100 µM; activity at 10 min, 5 µM [15]: > 98%; activity at 10 min, 5 µM (CDK9/cyclin T1): > 98%; selectivity ratio at 48 h [11]: 28; activity at 10 min, 5 µM [16]: 78%; IC50 [8]: 226 µM; activity at 10 min, 5 µM [17]: > 98%; Activity [18]: Active; IC50 (West Nile virus [12]): 0.6 µM; IC50 [9]: Not Active; IC50 [19]: > 100 µM; activity at 10 min, 5 µM [20]: 89% |
| Oc1cccc(Nc2nc(NCCOc3ccccc3)nc3[nH]cnc23)c1 |  |  |  |  |  | activity at 10 min, 5 µM [15]: 65%; activity at 10 min, 5 µM (CDK9/cyclin T1): > 98% |
| COC(=O)c1cccc(Nc2nc(NCCO)nc3[nH]cnc23)c1 | 6.2 µM | 32 |  | 17.5 µM | 11 | CC50 [3]: 200 µM |
| FC(F)(F)c1ccc(NNc2nc(NCCOc3ccccc3)nc3[nH]cnc23)cc1 |  |  | 8 µM |  |  |  |
| COc1cc(Nc2nc(NCCOc3ccccc3)nc3[nH]cnc23)cc(OC)c1OC |  |  | 7.5 µM |  |  |  |
